Results as given in ChEMBL document CHEMBL1125113, “(S)-5-fluoro-8-hydroxy-2-(dipropylamino)tetralin: a putative 5-HT1A-receptor antagonist” (J Med Chem, 1990).

How the values were obtained:
[1] = target: T1, Aromatic-L-amino-acid decarboxylase (Homo sapiens) (UniProt P20711); experiment: The effect on the accumulation of DOPA in rat brain(limbic), by subcutaneous administration at a dose of 10(umol/kg); format: functional, organism-based; conditions: target entry is the homologue from another species
T1 sequence (whole entry): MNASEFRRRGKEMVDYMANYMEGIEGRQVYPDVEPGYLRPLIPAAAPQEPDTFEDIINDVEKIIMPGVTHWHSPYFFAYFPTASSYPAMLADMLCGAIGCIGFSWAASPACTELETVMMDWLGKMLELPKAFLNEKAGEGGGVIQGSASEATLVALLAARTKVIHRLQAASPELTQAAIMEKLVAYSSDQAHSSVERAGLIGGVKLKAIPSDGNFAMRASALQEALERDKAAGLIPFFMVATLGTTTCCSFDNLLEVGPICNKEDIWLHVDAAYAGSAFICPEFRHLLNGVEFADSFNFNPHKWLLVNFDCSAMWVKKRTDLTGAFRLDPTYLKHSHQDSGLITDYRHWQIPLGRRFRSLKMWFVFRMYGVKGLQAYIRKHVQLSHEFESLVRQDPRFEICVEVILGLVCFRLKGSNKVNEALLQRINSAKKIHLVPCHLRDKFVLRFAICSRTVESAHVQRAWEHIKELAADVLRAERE
Summary of the method: (§1)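 Nonpretreated rats received the test drug sc 60 min before death. The decarboxylase inhibitor NSD 1015 (287 µmol/kg sc) was given 30 min before death. Brain 5-HTP and DOPA in limbic and striatal regions were measured by HPLC with electrochemical detection. Values are means ± SEM, with n = 9 controls and 5–7 per experimental group.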

Rattus norvegicus [2] = experiment: The effect on the accumulation of 5-HTP in rat brain(striatum), by subcutaneous administration at a dose of 32(umol/kg); format: functional; summary of the method: as §1
Rattus norvegicus [3] = experiment: The effect on the accumulation of 5-HTP in rat brain(limbic), by subcutaneous administration at a dose of 10(umol/kg); format: functional; summary of the method: as §1
[4] = target: T1, Aromatic-L-amino-acid decarboxylase (Homo sapiens); experiment: The effect on the accumulation of DOPA in rat brain(striatum), by subcutaneous administration at a dose of 10(umol/kg); format: functional, organism-based; conditions: target entry is the homologue from another species; summary of the method: as §1
[5] = target: T2, 5-hydroxytryptamine receptor 1A (Rattus norvegicus, UniProt P19327); experiment: Binding affinity towards 5-hydroxytryptamine 1A receptor sites in cortical membranes using [3H]8-OH-DPAT as radioligand; format: cell membranes
T2 sequence (P19327 whole entry): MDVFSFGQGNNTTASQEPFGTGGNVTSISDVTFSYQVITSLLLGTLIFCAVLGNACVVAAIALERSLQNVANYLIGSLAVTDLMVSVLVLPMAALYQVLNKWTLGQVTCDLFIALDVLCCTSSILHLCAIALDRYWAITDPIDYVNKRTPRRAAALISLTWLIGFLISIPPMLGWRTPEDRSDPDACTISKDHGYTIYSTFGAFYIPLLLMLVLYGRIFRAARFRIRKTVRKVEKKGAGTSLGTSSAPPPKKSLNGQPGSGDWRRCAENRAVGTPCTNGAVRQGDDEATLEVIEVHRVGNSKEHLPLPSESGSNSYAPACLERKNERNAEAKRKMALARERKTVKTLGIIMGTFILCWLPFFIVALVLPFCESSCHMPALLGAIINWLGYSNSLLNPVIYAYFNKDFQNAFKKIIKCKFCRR

[6] = target: T1, Aromatic-L-amino-acid decarboxylase (Homo sapiens); experiment: The effect on the accumulation of DOPA in rat brain(striatum), by subcutaneous administration at a dose of 0.32(umol/kg); format: functional, organism-based; conditions: target entry is the homologue from another species; summary of the method: as §1
[7] = target: T1, Aromatic-L-amino-acid decarboxylase (Homo sapiens); experiment: The effect on the accumulation of DOPA in rat brain(limbic), by subcutaneous administration at a dose of 0.32(umol/kg); format: functional, organism-based; conditions: target entry is the homologue from another species; summary of the method: as §1
Rattus norvegicus [8] = experiment: The effect on the accumulation of 5-HTP in rat brain(striatum), by subcutaneous administration at a dose of 0.32(umol/kg); format: functional; summary of the method: as §1
Rattus norvegicus [9] = experiment: The effect on the accumulation of 5-HTP in rat brain(limbic), by subcutaneous administration at a dose of 0.32(umol/kg); format: functional; summary of the method: as §1
Rattus norvegicus [10] = experiment: The effect on the accumulation of 5-HTP in rat brain(striatum), by subcutaneous administration at a dose of 10(umol/kg); format: functional; summary of the method: as §1

Row | Structure (SMILES) | Potencymean [1] [ng/g] | Potencymean (Rattus norvegicus [2]) [ng/g] | Potencymean (Rattus norvegicus [3]) [ng/g] | Potencymean [4] [ng/g] | Ki [5] [nM] | Potencymean [6] [ng/g] | Potencymean [7] [ng/g] | Potencymean (Rattus norvegicus [8]) [ng/g] | Potencymean (Rattus norvegicus [9]) [ng/g] | Potencymean (Rattus norvegicus [10]) [ng/g]
1 | CCCN(CCC)[C@H]1CCc2c(F)ccc(O)c2C1 | 324 | 91.4 | 152 | < 682 | 52 |  |  |  |  | 
2 | CCCN(CCC)[C@@H]1CCc2cccc(O)c2C1 |  |  |  |  |  | 909 | 371 | <53.3 | <103 | 
3 | CCCN(CCC)[C@@H]1CCc2c(F)ccc(O)c2C1 | 398 |  | <86.5 | 1190 | 6.1 |  |  |  |  | <59.7
